Measurements from ChEMBL document CHEMBL1811872, “Tryptophan 2,3-dioxygenase (TDO) inhibitors. 3-(2-(pyridyl)ethenyl)indoles as potential anticancer immunomodulators” (J Med Chem, 2011).

Substrate: N[C@@H](Cc1c[nH]c2ccccc12)C(=O)O
Experiment: Activity of human recombinant TDO expressed in Escherichia coli BL21 using L-tryptophan as substrate by measuring conversion of N-formylkynurenine into kynurenine per mg of protein after 30 mins by Michaelis-Menten steady state analysis
How it was run: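 Crude extract of E. coli overexpressing recombinant human TDO (~3 μg total protein) was added to prewarmed mix: 50 mM phosphate pH 7.5, 20 mM ascorbate, 10 μM methylene blue, 500 IU/mL catalase and varied L-Trp. Run at 37 °C, stopped with TCA at 2 and 4 min, then 65 °C for 30 min. Kynurenine was read at 480 nm with Ehrlich's reagent against a kynurenine standard curve; rate taken from 2–4 min.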

B1: Tryptophan 2,3-dioxygenase (Homo sapiens), P48775 (protein)
chain: MSGCPFLGNNFGYTFKKLPVEGSEEDKSQTGVNRASKGGLIYGNYLHLEKVLNAQELQSETKGNKIHDEHLFIITHQAYELWFKQILWELDSVREIFQNGHVRDERNMLKVVSRMHRVSVILKLLVQQFSILETMTALDFNDFREYLSPASGFQSLQFRLLENKIGVLQNMRVPYNRRHYRDNFKGEENELLLKSEQEKTLLELVEAWLERTPGLEPHGFNFWGKLEKNITRGLEEEFIRIQAKEESEEKEEQVAEFQKQKEVLLSLFDEKRHEHLLSKGERRLSYRALQGALMIYFYREEPRFQVPFQLLTSLMDIDSLMTKWRYNHVCMVHRMLGSKAGTGGSSGYHYLRSTVSDRYKVFVDLFNLSTYLIPRHWIPKMNPTIHKFLYTAEYCDSSYFSSDESD
B1 was tested, and the Km was 167 µM and the Vmax was 97 µM/s.
